Consider two molecules from ChEMBL document CHEMBL1146459, “Production of biologically active taxoids by a callus culture of Taxus cuspidata” (2004).

A short description of assay [1]: Reversal of multidrug resistance in human 2780AD cells assessed as [3H]vincristine accumulation at 1 ug/mL after 2 hrs relative to control. In kind it is functional, A2780 ADR. The essentials:
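Multidrug-resistant human ovarian cancer 2780AD cells were exposed to taxoids at 0.1, 1 or 10 µg/mL. Radiolabelled vincristine accumulated in the cells was measured as dpm/well, using means of triplicate determinations. Results are expressed as % of vincristine accumulated relative to the control experiment. They were also scored on a seven-level index according to the range of relative accumulation.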

A further assay deals with SNB-75. Briefly: Growth inhibition of human SNB75 cells after 48 hrs by SRB assay. The assay is classed as functional. The settings on record: SNB-75, 48 h.
Setting [2] is: read-out: LC50 (the source's name).
Setting [3] is: read-out: pLC50 (the source's name) (converted).

Bounds are passed on as bounds.

Turning to `C=C1[C@@H](OC(C)=O)CC[C@]2(C)[C@@H]1C[C@@H]1C[C@H](OC(C)=O)C(C)=C([C@@H](O)[C@@H]2OC(=O)/C=C/c2ccccc2)C1(C)C`, the Activity in assay [1] came to 399%. In addition, the GI50 was 7.3 µM with SNB-75 (read-out: GI50) and 7.24 µM in the assay on SNB-75 (read-out: pGI50 (converted)). For the same molecule, the CC50 with SNB-75 (setting [2]) and in the assay on SNB-75 (setting [3]) was 100 µM in each case. Further, the TGI in the assay on SNB-75 (read-out: TGI) was 68 µM; in the assay with SNB-75 (read-out: pTGI (converted)), 67.6 µM.

As for `C=C1[C@@H](OC(C)=O)CC[C@@]2(C)C[C@H](OC(C)=O)C3=C(C)C[C@H](OC(=O)C(C)CC)[C@@H]([C@@H](OC(C)=O)[C@H]12)C3(C)C` (stereo partly drawn), the Activity in assay [1] is recorded as 256%. Moreover, the CC50 was over 100 µM with SNB-75 (setting [2]) and 100 µM in the assay with SNB-75 (setting [3]). Further, the TGI with SNB-75 (read-out: TGI) and in the assay on SNB-75 (read-out: pTGI (converted)) was 55 µM each time. Moreover, the GI50 with SNB-75 (read-out: pGI50 (converted)) was 8.91 µM.
